RanGTP-Impb inh = inhibitors of RanGTP-importin-beta interaction, primary screen, biochemical, FRET, CFP-Ran, YFP-importin-beta, homogeneous | cell-free CFP-Ran/YFP-importin-beta FRET ratio | inhibition, % (concentration not given with the values) | hit rate 1.1% among 300,000 | AID 2216;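 active = more than half of the replicate wells show a fall in the fluorescence ratio signal beyond about 16%, limit read from the data, passing the limit was not always enough; inconclusive = exactly half of the replicate wells pass the set limit; inactive = fewer than half of replicates pass the limit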
Runt-SMMHC FRET = inhibitors of human RUNX1 Runt domain binding to CBFb-SMMHC; Cerulean-Runt/Venus-CBFb-SMMHC FRET ratio 530/480, 1 h; inhibition, % at 20 µM; Q01196+Q13951; hit rate 0.74% among 220,000;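 active = mean inhibition across duplicate retests at 20 µM reaching about 50%, limit read from the data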;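 also: inhibitors lower the FRET ratio by blocking Runt binding to CBFb-SMMHC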
Runt-CBFb FRET = inhibitors of human RUNX1 Runt domain binding to CBFb | inhibition, % at 20 µM | AID 1496 | Cerulean-Runt/Venus-CBFb FRET ratio 530/480, 1 h | hit rate 0.46% among 220,000;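 active = inhibition over about 50% at 20 µM in the single-dose screen, limit read from the data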
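test system = Cerulean-tagged RUNX1 Runt domain (FRET donor) fusion protein | reagent = Venus-CBFb binding partner, 100 nM | incubation = protein complex preformed 1 h, compound exposure 1 h, room temperature, dark | detection = FRET fluorescence | read-out basis = loss of energy transfer signal | controls = 5 µM unlabeled CBFb as full-inhibition high control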
PfM18AAP inh-1 = blocks P. falciparum M18 aspartyl aminopeptidase; recombinant PfM18AAP, H-Glu-NHMec fluorogenic cleavage; inhibition, % at 7.35 µM; AID 1822; hit rate 1.2% among 290,000;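 active = inhibition above the campaign mean inhibition over all tested compounds plus 3 SD, cut at about 28% in these data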
RBBP9 inhibitor = human RBBP9 hydrolase inhibition; O75884; recombinant RBBP9, FP-Rh probe fluorescence polarization; inhibition, % at 7.94 µM; hit rate 0.2% among 220,000;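 active = inhibition above the campaign mean of all tested compounds plus 3 SD, cut at about 14% in these data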
Target sequence (O75884 whole entry, looked up): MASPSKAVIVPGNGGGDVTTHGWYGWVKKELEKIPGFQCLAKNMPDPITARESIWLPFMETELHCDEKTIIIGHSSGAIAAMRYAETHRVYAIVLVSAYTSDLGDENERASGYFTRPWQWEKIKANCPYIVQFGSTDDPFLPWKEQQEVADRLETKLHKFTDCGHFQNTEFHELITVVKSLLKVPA
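Assay system: recombinant human RBBP9; Reagent: Serine-hydrolase probe FP-Rh, 375 nM pre-mixing; Doses: 7.94 µM single dose, 0.794% DMSO; Incubation: 30 min then 45 min, 25 °C; Detection: fluorescence polarization (mP), excitation 525 nm, emission 598 nm; Evaluation: percent inhibition from mP, scaled between DMSO and no-protein wells.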
Hck-Nef inh = inhibitors of human Hck kinase activated by Nef | P08631 | Recombinant Hck-YEEI plus Nef, Z-Lyte FRET kinase assay | inhibition, % at 20 µM | hit rate 0.68% among 220,000;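 active = Hck-Nef kinase inhibition above about 50%, limit read from the data; inactive = inhibition below that limit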
PfM18AAP inh-2 = PfM18AAP inhibition, confirmation | shares compounds with PfM18AAP inh-1 | inhibition, % at 7.35 µM | hit rate 28% among 2,400 | AID 2170 | recombinant PfM18AAP, H-Glu-NHMec fluorogenic cleavage;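 active = mean inhibition over replicate wells above the hit cutoff set for the earlier primary screen, cut at about 29% in these data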
CTSL1 counter = counter-screen for PFM18AAP inhibitors: confirmation of human cathepsin L inhibitors; shares compounds with PfM18AAP inh-1; purified cathepsin L1, Z-Leu-Arg-MCA fluorescence; inhibition, % at 5.96 µM; 2,400 tested, under 10 active;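 active = average inhibition across replicates above the hit cutoff set in the earlier primary screen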
Target sequence (P07711 whole entry, looked up): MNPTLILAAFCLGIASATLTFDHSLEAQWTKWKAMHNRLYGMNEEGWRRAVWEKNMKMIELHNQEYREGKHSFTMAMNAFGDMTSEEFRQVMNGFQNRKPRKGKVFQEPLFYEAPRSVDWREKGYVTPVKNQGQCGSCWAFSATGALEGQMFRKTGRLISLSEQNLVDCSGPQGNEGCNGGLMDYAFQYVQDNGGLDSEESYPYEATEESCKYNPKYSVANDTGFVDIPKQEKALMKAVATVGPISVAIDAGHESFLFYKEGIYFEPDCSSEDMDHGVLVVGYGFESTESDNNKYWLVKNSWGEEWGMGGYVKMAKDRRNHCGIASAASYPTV
YIC counter = counter-screen YIC FRET for RanGTP-importin-beta inhibitors; shares compounds with RanGTP-Impb inh; Purified YIC probe, intramolecular FRET ratio YFP/CFP; IC50, µM; hit rate 40% among 1,000;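 active = fitted half-maximal inhibitory concentration no more than tenfold above the top dose tested; inconclusive = flat fit with 30 to 70% activity, or poor fit; inactive = half-maximal concentration beyond tenfold above the top dose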
Hck-Nef confirm = confirmation of Hck-Nef kinase inhibitors; shares compounds with Hck-Nef inh; Recombinant Hck-YEEI:Nef, Z-Lyte FRET kinase assay; calls only at 10 µM; hit rate 28% among 1,300; AID 463188;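 active = average inhibition of at least 50%, with Z-scores no higher than 3 in both the phospho-tyrosine peptide and fluorescence counterscreens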
Hits are given with their value; . = inactive; ? = inconclusive; / = not tested or not shown; + = active, no number. Most compounds without a hit are left out; they make up all but 2.9% or so of the library.

SMILES	RanGTP-Impb inh	Runt-SMMHC FRET	Runt-CBFb FRET	PfM18AAP inh-1	RBBP9 inhibitor	Hck-Nef inh	YIC counter	others
O=C(CCN1C(=O)COc2ccccc21)N1CCCCC1	24	.	.	.	.	.	.
N#C/C(=C\c1ccc(N2CCOCC2)o1)C(=O)NC1CCCCC1	31	.	.	.	.	.	3.9
CCN1CCN(C(=O)CCNC(=O)Cn2cnc3ccccc3c2=O)CC1	.	/	/	.	/	/	/
Cc1ccc[n+](-c2nc([O-])sc2C=O)c1	/	.	.	.	.	.	/
O=C(N/N=C/c1coc2ccccc2c1=O)c1cc(O)cc(O)c1	/	.	.	38.6	.	62.7	/	PfM18AAP inh-2=.;CTSL1 counter=.;Hck-Nef confirm=+
COc1cccc(N=c2oc3ccccc3cc2-c2nc3ccccc3[nH]2)c1	.	.	.	.	.	.	/
COc1ccc(Oc2nc3c(C)cccn3c(=O)c2/C=C(\C#N)C(N)=O)cc1	22	82	.	.	.	.	6
Fc1ccccc1/C=N/Nc1ncnc2nc[nH]c12	.	.	.	32.8	.	55.7	/	PfM18AAP inh-2=.;CTSL1 counter=.;Hck-Nef confirm=+
Cc1ccc(O)c(C(=O)c2cnn(C(=O)COc3ccc(Cl)cc3)c2)c1	.	.	.	.	.	.	/
COc1ccc(N2Cc3ccccc3/C2=N\C(=O)Nc2ccccc2)cc1	17.3	.	.	.	.	.	.
COc1cc(-c2cc(=O)c3c(O)c(OC)c(OC)c(O)c3o2)ccc1O	.	.	.	49.1	.	67.3	/	PfM18AAP inh-2=31.7;CTSL1 counter=.;Hck-Nef confirm=+
CCc1cc(=O)oc2c(CNC(Cc3ccccc3)C(=O)O)c(O)ccc12 (stereo unspecified)	.	/	/	.	/	/	/
COc1ccc2c(c1)CCC(C)N2C(=O)C(=O)c1c[nH]c2ccccc12 (stereo unspecified)	.	.	.	.	.	.	/
CCN1C(=S)SC(=O)C1=C1C=C(C)N(Cc2ccco2)C(C)=C1	37	.	.	.	.	.	11
Cc1sc2ncn(CC(=O)NCCCC(=O)N3CCN(Cc4ccc5c(c4)OCO5)CC3)c(=O)c2c1C	27.7	.	.	.	.	.	.
O=C(N1CCOCC1)N1CCN(S(=O)(=O)c2cccc([N+](=O)[O-])c2)CC1	.	/	/	.	/	/	/
O=C(COC(=O)CCCN=C1NS(=O)(=O)c2ccccc21)NNC(=O)c1ccccc1	.	/	/	/	/	/	/
CC1CN(C(=O)c2cc3c(=O)n4ccccc4nc3n2C)CC(C)O1 (stereo unspecified)	.	/	/	.	/	/	/
Oc1cccc(C(=S)N2CCC(Cc3ccccc3)CC2)c1	.	/	/	.	/	/	/
COc1cc(C(=S)N2CCC(C)CC2)ccc1O	.	.	.	.	.	.	/
CC(=O)Oc1cc2oc(=O)cc(C)c2cc1OC(C)=O	30.2	.	81.0	47.0	.	68.2	44.8	PfM18AAP inh-2=75.3;CTSL1 counter=18.6
COc1ccc(CCNC(=O)c2cc3c(=O)n4cccc(C)c4nc3n(CCCN3CCOCC3)c2=N)cc1	39	/	/	.	/	/	4.4
CC(CC(=O)Nc1ccccc1)NCCCN1CCCC1=O (stereo unspecified)	.	/	/	.	/	/	/
NC(=O)c1sc2nccc(Nc3ccccc3)c2c1N	39	.	.	.	.	.	.
N#C/C(=C/c1ccc(O)c(O)c1)c1nc2ccccc2[nH]1	38.5	/	/	62.1	/	/	3.93	PfM18AAP inh-2=43.3;CTSL1 counter=.
SMILES	RanGTP-Impb inh	Runt-SMMHC FRET	Runt-CBFb FRET	PfM18AAP inh-1	RBBP9 inhibitor	Hck-Nef inh	YIC counter	others
Cc1cc(C)cc(NC(=O)NN2C(C)CCCC2C)c1 (stereo unspecified)	.	.	.	.	.	.	/
O=C(O)CCCN1C(=O)/C(=C\c2ccco2)SC1=S	.	.	.	.	.	.	/
CCCCN(C(=O)C1CC(=O)N(Cc2ccc(C)cc2)C1)c1c(N)n(CC(C)C)c(=O)[nH]c1=O (stereo unspecified)	.	/	/	.	/	/	/
Cc1c(Br)c(=O)oc2c(Br)c(O)c(O)cc12	26.3	76.3	55.3	39.5	.	.	10.9	PfM18AAP inh-2=.;CTSL1 counter=.
O=[N+]([O-])c1ccccc1NC(=S)N/N=C/c1ccc(O)c(O)c1	.	.	.	59.4	.	86.7	/	PfM18AAP inh-2=39.5;CTSL1 counter=.;Hck-Nef confirm=.
CC(Oc1ccc2c3c(c(=O)oc2c1)CCCC3)C(=O)NCc1cccnc1 (stereo unspecified)	.	/	/	.	/	/	/
CC1CC(C)CN(C(=O)CN(C)S(=O)(=O)c2ccc3c(c2)c(=O)n(C)c(=O)n3C)C1 (stereo unspecified)	.	/	/	.	/	/	/
COC(=O)c1ccc(C2NC(=O)c3c(sc(C)c3C)N2)cc1 (stereo unspecified)	.	.	.	.	.	.	/
Nc1nc(N2CCOCC2)nc(N(c2ccccc2)c2ccccc2)n1	21	.	.	.	.	.	.
COc1ccc(S(=O)(=O)N2CCC(C(=O)NCCc3c[nH]c4ccccc34)CC2)cc1	.	/	/	.	/	/	/
O=[N+]([O-])c1cccc(/C=N/n2cnnc2)c1O	.	.	.	.	.	.	/
CCn1c(C)nc2cc(C(=O)N/N=C/c3ccc(O)c(O)c3O)ccc21	.	.	.	47.4	.	74.9	/	PfM18AAP inh-2=38.0;CTSL1 counter=.;Hck-Nef confirm=+
CC1=NNC(=O)/C1=C\c1cn(-c2ccccc2)nc1-c1ccc(F)cc1	.	.	.	38.9	.	85.7	/	PfM18AAP inh-2=64.1;CTSL1 counter=.;Hck-Nef confirm=+
CC1(C(=O)O)C=CCN1C(=O)c1ccccc1 (stereo unspecified)	19	.	.	.	.	.	.
N#CC1=C(N)Oc2cc(N)ccc2C1c1cc(Br)cs1 (stereo unspecified)	.	/	/	.	/	/	/
CCOC(=O)c1cn(CC(=O)Nc2cccc(F)c2)nn1	.	.	.	.	.	.	/
Cc1ccc(-n2sc3ccccc3c2=O)cc1S(=O)(=O)N1CCCCC1	.	.	.	39.9	.	114.8	/	PfM18AAP inh-2=66.2;CTSL1 counter=.;Hck-Nef confirm=+
O=C(NNC(=S)NC(=O)c1ccccc1[N+](=O)[O-])c1ccccc1O	19.1	.	.	42.6	.	.	.	PfM18AAP inh-2=.;CTSL1 counter=.
O=C(Cn1nnc(-c2cccs2)n1)NCCc1ccccc1	.	.	.	.	.	.	/
CC(=O)N1CCc2cc(S(=O)(=O)NCCC(=O)N3CCN(Cc4ccccc4)CC3)ccc21	/	.	.	.	.	.	/
O=C(CN1C(=O)/C(=C2\SC(=S)N(C3CCS(=O)(=O)C3)C2=O)c2ccccc21)Nc1ccc(F)cc1 (stereo unspecified)	.	.	.	.	.	.	/
O=C(O)CCNc1cc2ccccc2cc1C(=O)O	.	.	.	34.9	.	.	/	PfM18AAP inh-2=.;CTSL1 counter=.
COc1ccc(CNc2ccc3c(c2)ncn3-c2ccccc2OC)cc1	29.1	.	.	.	.	.	.
O=C1CCC(C(=O)N2CCc3c(Cl)cccc3C2)CN1CCCN1CCOCC1 (stereo unspecified)	.	/	/	.	/	/	/
O=C(NCC1CCN(Cc2ccccc2Cl)CC1)Nc1ccccc1F	17	/	/	.	/	/	.
